From ChEMBL document CHEMBL1140055, “Mixed-lineage kinase 1 and mixed-lineage kinase 3 subtype-selective dihydronaphthyl[3,4-a]pyrrolo[3,4-c]carbazole-5-ones: optimization, mixed-lineage kinase 1 crystallography, and oral in vivo activity in 1-methyl-4-phenyltetrahydropyridine models” (J Med Chem, 2008)
Calls of active or inactive are those of the source. The calls are words filed in the database; no cut-off is given here.

Legend:
[1] = target: T1, Mitogen-activated protein kinase kinase kinase 9 (Homo sapiens, UniProt P80192); experiment: Inhibition of GST-fused human MLK1 at 1 uM
Summary of the method: (§1)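 Baculovirus-expressed GST fusions of human MLK1 or MLK3 kinase domain (50 ng MLK1, 100 ng MLK3), myelin basic protein substrate at 500 µg/mL.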
Target sequence in this assay (P80192 whole entry, looked up, the tested form may be a part): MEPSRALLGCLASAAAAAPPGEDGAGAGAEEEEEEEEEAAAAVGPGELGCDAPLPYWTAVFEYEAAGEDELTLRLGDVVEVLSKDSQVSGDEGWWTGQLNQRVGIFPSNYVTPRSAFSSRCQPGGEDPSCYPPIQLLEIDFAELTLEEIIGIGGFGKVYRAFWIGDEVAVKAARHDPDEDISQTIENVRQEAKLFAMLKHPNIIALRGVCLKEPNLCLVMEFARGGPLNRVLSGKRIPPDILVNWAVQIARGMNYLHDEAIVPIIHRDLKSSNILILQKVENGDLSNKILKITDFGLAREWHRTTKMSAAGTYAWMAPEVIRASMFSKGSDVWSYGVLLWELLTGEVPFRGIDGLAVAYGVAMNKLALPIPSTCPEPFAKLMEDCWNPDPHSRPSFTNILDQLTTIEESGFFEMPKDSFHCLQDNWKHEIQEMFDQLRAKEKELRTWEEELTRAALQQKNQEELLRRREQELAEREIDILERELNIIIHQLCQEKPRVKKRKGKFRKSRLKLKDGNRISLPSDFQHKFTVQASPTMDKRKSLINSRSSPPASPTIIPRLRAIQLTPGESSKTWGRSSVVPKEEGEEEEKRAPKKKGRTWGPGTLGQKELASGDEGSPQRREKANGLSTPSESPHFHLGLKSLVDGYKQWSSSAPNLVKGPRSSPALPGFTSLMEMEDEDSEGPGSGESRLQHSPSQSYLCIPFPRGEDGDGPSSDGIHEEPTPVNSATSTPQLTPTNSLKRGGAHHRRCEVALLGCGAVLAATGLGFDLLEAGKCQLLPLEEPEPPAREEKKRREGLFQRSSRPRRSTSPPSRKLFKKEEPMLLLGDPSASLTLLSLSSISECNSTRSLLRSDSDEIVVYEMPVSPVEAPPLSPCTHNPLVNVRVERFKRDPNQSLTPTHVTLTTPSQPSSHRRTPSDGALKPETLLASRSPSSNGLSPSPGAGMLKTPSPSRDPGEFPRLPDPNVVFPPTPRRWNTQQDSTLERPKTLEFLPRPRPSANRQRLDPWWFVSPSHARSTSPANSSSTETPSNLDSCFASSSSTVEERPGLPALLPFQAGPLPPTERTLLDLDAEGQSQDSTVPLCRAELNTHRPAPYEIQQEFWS

[2] = target: T2, Mitogen-activated protein kinase kinase kinase 11 (Homo sapiens, UniProt Q16584); experiment: Inhibition of GST-fused human MLK3 at 1 uM; summary of the method: as §1
Target sequence in this assay (Q16584 whole entry, looked up, the tested form may be a part): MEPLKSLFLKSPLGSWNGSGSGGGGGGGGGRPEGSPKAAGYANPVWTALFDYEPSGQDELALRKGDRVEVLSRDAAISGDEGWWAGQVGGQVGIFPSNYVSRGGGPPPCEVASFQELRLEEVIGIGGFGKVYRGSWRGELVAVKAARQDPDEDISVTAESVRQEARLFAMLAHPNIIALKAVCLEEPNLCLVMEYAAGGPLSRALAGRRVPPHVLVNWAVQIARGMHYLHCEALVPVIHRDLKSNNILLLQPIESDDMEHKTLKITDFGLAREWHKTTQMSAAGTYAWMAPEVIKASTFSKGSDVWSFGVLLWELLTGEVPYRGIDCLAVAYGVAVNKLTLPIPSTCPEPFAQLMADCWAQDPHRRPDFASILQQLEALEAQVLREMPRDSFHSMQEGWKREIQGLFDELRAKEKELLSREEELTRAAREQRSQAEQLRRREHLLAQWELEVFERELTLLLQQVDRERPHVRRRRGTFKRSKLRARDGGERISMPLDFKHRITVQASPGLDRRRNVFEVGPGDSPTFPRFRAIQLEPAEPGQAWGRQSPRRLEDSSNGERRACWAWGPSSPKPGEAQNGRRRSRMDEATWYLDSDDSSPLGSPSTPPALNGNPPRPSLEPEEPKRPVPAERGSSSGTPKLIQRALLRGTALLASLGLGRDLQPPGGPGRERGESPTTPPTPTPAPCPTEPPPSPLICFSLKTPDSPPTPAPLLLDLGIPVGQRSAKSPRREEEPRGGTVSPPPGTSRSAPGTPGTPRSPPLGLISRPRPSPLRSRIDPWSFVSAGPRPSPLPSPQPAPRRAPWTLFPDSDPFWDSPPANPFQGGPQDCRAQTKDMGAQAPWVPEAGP

[3] = target: T1, Mitogen-activated protein kinase kinase kinase 9; experiment: Inhibition of GST-fused human MLK1 expressed in CHO cells assessed as MKK4 phosphorylation; type: cell-based
Summary of the method: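 CHO cells transfected with MLK1 plus dominant-negative MKK4 cDNA; phospho-MKK4 quantified by ELISA; IC50 derived.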
Target sequence in this assay (P80192 whole entry, the tested form may be a part): as the sequence (P80192 whole entry, looked up, the tested form may be a part) above

[4] = target: T1, Mitogen-activated protein kinase kinase kinase 9; experiment: Inhibition of GST-fused human MLK1
Summary of the method: (§2)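 GST fusions of human MLK kinase domains from baculovirus (50 ng MLK1_KD, 150 ng MLK2_KD/LZ, 100 ng MLK3_KD), substrate 500 µg/mL myelin basic protein. Buffer 20 mM Hepes pH 7.2, 5 mM EGTA, 15 mM MgCl2, 1 mM DTT, 25 mM β-glycerophosphate, 0.1% BSA, 2% DMSO.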
Target sequence in this assay (P80192 whole entry, the tested form may be a part): as the sequence (P80192 whole entry, looked up, the tested form may be a part) above

[5] = target: T2, Mitogen-activated protein kinase kinase kinase 11; experiment: Inhibition of GST-fused human MLK3; summary of the method: as §2
Target sequence in this assay (Q16584 whole entry, the tested form may be a part): as the sequence (Q16584 whole entry, looked up, the tested form may be a part) above

[6] = target: Fibroblast growth factor receptor 1 (Homo sapiens, UniProt P11362); experiment: Inhibition of human FGFR1 expressed in baculovirus insect cell system
[7] = target: Mitogen-activated protein kinase 14 (Homo sapiens, UniProt Q16539); experiment: Inhibition of human P38alpha expressed in baculovirus insect cell system
[8] = Inhibition of human IRK expressed in baculovirus insect cell system
Cyclin-dependent kinase = experiment: Inhibition of human CDK expressed in baculovirus insect cell system
[9] = target: Serine/threonine-protein kinase Chk1/2 (Homo sapiens, UniProt O96017+O14757); experiment: Inhibition of human CHK1/2 expressed in baculovirus insect cell system
[10] = target: Tyrosine-protein kinase Lck (Homo sapiens, UniProt P06239); experiment: Inhibition of human Lck expressed in baculovirus insect cell system
[11] = target: Tyrosine-protein kinase Fyn (Homo sapiens, UniProt P06241); experiment: Inhibition of human Fyn kinase expressed in baculovirus insect cell system
[12] = Half life in Sprague-Dawley rat at 2 mg/kg, iv; type: ADME, organism-based; design: dose 2 mg/kg, route intravenous; details: in vivo
Summary of the method: (§3)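 Rat PK: iv dose into lateral tail vein in 3% DMSO/30% solutol/67% PBS; oral gavage in 50% Tween 80/40% propylene carbonate/10% propylene glycol, rats fasted overnight before oral dosing. Serial tail-vein blood at seven times over 6 h into heparinized tubes. Plasma protein-precipitated with acetonitrile, analysed with internal standard by LC-MS/MS. Bioavailability from iv versus po AUCs.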

[13] = AUC in Sprague-Dawley rat at 2 mg/kg, iv; type: ADME, organism-based; design: dose 2 mg/kg, route intravenous; details: plasma
Summary of the method: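 Single intravenous dose into the lateral tail vein in 3% DMSO, 30% solutol and 67% phosphate-buffered saline. Serial heparinized blood samples were taken from the lateral tail vein at seven times over 6 h. Plasma was separated by centrifugation, deproteinized with acetonitrile and analysed for drug against an internal standard by LC-MS/MS.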

[14] = Volume of distribution in Sprague-Dawley rat at 2 mg/kg, iv; type: ADME, organism-based; design: dose 2 mg/kg, route intravenous; details: in vivo; summary of the method: as §3
[15] = Clearance in Sprague-Dawley rat at 2 mg/kg, iv; type: ADME, organism-based; design: dose 2 mg/kg, route intravenous; details: in vivo; summary of the method: as §3
[16] = AUC in Sprague-Dawley rat at 4 mg/kg, po; type: ADME, organism-based; design: dose 4 mg/kg, route oral; details: plasma
Summary of the method: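 Rats were fasted overnight, then dosed by oral gavage in 50% Tween 80, 40% propylene carbonate and 10% propylene glycol. Serial heparinized blood samples were taken from the lateral tail vein at seven times over 6 h. Plasma was deproteinized with acetonitrile and analysed for drug against an internal standard by LC-MS/MS.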

[17] = Cmax in Sprague-Dawley rat at 4 mg/kg, po; type: ADME, organism-based; design: dose 4 mg/kg, route oral; details: in vivo
[18] = Half life in Sprague-Dawley rat at 4 mg/kg, po; type: ADME, organism-based; design: dose 4 mg/kg, route oral; details: in vivo
[19] = Oral bioavailability in Sprague-Dawley rat at 4 mg/kg; type: ADME, organism-based; details: in vivo; summary of the method: as §3
[20] = Metabolic stability in rat liver S9 fraction after 2 hrs in presence of NADPH; type: ADME, subcellular; details: read-out: Stability
Summary of the method: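 Incubated 2 h in rat liver S9 preparation with NADPH; percent parent remaining reported.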

SH-SY5Y = experiment: Neuroprotective activity against human SH-SY5Y cells assessed as inhibition of MPP+-induced cell death; type: functional, cell-based
Mus musculus [21] = experiment: Inhibition of MPTP-induced increase in pMKK4 levels in mouse at 6.7 mg/kg, po administered 2 hrs before MPTP challenge followed by 40 mg/kg, sc 2 hrs after MPTP challenge; type: functional
Summary of the method: (§4)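 Mice dosed orally at 6.7 mg/kg 2 h before and 2 h after MPTP (40 mg/kg sc). Substantia nigra dissected 2 h after second dose; pMKK4 measured by immunoblot against treated and control groups. Plasma drug levels taken 2 h after dosing (4 h post-MPTP).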

[22] = Plasma concentration in mouse at 6.7 mg/kg, po administered 2 hrs before MPTP challenge followed by 40 mg/kg, sc 2 hrs after MPTP challenge; type: ADME, organism-based; details: other: po followed by sc; summary of the method: as §4
Mus musculus [23] = experiment: Neuroprotective activity against MPTP-induced loss of striatal dopamine markers in mouse at 2 mg/kg, po administered once daily; type: functional, organism-based; design: dose 2 mg/kg
Summary of the method: (§5)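 Mouse MPTP neurotoxicity: low dose 20 mg/kg sc, assessing striatal DA terminals by GBR-12935 binding; high dose 40 mg/kg sc, assessing striatal DA markers and substantia nigra cell bodies by TH immunoreactivity. Test compounds given orally, q.d. or b.i.d.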

Mus musculus [24] = experiment: Neuroprotective activity against MPTP-induced loss of substantia nigra dopamine cell bodies in mouse at 2 mg/kg, po administered once daily; type: functional, organism-based; design: dose 2 mg/kg; summary of the method: as §5
[25] = target: Platelet-derived growth factor receptor beta (Homo sapiens, UniProt P09619); experiment: Inhibition of human PDGFRbeta expressed in baculovirus insect cell system
[26] = target: Mitogen-activated protein kinase kinase kinase 10 (Homo sapiens, UniProt Q02779); experiment: Inhibition of human MLK2 expressed in baculovirus insect cell system
Summary of the method: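 GST fusions of human MLK kinase domains from baculovirus (50 ng MLK1_KD, 150 ng MLK2_KD/LZ, 100 ng MLK3_KD), substrate 500 µg/mL myelin basic protein. Buffer 20 mM Hepes pH 7.2, 5 mM EGTA, 15 mM MgCl2, 1 mM DTT, 25 mM β-glycerophosphate, 0.1% BSA, 2% DMSO. […] 15 min at 37 °C, TCA precipitation, scintillation counting. IC50 by variable-slope sigmoidal fit, average of duplicates within 20%.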

[27] = target: High affinity nerve growth factor receptor (Homo sapiens, UniProt P04629); experiment: Inhibition of human TrkA expressed in baculovirus insect cell system
[28] = target: c-Jun N-terminal kinase, JNK (Homo sapiens, UniProt P45983+P53779+P45984); experiment: Inhibition of human JNK expressed in baculovirus insect cell system
[29] = target: T3, Dual specificity mitogen-activated protein kinase kinase 4 (Homo sapiens, UniProt P45985); experiment: Inhibition of human MKK4/7 expressed in baculovirus insect cell system
T3 sequence (P45985 whole entry): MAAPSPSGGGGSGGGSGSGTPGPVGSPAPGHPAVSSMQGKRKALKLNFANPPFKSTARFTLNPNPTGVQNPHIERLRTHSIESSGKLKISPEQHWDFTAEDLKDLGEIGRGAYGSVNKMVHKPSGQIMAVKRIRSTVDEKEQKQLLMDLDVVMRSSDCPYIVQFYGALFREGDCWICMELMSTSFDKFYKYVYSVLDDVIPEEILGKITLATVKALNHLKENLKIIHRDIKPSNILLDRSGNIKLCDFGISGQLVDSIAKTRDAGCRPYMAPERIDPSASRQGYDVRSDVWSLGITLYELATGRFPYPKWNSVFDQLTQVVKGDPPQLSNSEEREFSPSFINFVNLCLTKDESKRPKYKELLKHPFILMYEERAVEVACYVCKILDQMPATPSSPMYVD

Protein kinase C (PKC) = experiment: Inhibition of human PKC expressed in baculovirus insect cell system
[30] = target: Vascular endothelial growth factor receptor 1 (Homo sapiens, UniProt P17948); experiment: Inhibition of human VEGFR1 expressed in baculovirus insect cell system
[31] = target: Vascular endothelial growth factor receptor 2 (Homo sapiens, UniProt P35968); experiment: Inhibition of human VEGFR2 expressed in baculovirus insect cell system
[32] = target: Vascular endothelial growth factor receptor 3 (Homo sapiens, UniProt P35916); experiment: Inhibition of human VEGFR3 expressed in baculovirus insect cell system

Mitogen-activated protein kinase 14, sequence (Q16539 whole entry): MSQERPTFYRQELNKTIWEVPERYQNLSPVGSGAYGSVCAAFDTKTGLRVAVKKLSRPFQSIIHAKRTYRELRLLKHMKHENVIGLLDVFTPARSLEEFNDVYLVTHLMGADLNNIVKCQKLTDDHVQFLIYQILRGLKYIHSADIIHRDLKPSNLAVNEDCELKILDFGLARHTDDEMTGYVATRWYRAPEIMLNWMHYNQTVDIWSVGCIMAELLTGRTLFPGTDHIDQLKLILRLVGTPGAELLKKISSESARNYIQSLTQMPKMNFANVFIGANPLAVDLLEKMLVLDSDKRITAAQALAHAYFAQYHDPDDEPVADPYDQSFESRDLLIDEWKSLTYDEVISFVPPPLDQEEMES
Mitogen-activated protein kinase kinase kinase 10, sequence (Q02779 whole entry, the tested form may be a part): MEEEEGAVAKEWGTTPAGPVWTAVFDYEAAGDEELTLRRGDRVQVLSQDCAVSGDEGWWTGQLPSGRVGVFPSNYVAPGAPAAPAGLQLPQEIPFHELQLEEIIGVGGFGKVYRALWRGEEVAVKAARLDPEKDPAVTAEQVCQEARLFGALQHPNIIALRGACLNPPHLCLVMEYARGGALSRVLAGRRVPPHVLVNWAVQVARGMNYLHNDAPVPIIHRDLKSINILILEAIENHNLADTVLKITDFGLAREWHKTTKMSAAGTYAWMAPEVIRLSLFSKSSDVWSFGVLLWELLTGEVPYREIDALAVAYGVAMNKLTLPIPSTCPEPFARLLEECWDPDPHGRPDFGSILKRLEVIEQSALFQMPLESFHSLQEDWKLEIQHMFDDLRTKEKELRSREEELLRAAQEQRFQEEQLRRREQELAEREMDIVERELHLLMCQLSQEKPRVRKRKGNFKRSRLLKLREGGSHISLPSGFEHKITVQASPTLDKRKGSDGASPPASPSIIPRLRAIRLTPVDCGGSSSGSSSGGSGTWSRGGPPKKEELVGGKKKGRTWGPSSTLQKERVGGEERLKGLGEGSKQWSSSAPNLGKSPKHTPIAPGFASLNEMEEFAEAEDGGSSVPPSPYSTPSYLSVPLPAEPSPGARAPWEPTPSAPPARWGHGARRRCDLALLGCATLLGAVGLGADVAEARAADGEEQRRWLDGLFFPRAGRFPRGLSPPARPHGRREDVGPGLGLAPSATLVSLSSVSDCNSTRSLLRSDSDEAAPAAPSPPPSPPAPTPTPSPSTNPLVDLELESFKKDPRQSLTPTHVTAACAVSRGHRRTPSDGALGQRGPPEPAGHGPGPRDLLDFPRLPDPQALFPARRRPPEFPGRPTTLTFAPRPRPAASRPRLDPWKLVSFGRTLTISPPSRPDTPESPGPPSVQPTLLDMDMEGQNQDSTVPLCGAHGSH
Tyrosine-protein kinase Lck, sequence (P06239 whole entry): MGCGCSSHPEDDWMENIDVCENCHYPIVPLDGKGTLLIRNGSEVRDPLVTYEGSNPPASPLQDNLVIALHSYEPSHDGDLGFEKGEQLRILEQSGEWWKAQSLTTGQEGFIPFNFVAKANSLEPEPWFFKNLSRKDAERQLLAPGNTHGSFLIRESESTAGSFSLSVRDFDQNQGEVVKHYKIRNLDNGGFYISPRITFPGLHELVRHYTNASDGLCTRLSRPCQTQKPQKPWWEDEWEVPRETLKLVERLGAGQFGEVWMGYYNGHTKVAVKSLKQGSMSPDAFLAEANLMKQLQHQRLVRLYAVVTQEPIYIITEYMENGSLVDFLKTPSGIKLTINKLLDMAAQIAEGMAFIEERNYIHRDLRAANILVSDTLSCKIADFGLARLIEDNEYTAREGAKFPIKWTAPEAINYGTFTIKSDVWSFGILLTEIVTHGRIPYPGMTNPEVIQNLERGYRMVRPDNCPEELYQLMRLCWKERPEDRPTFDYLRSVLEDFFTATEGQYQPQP
High affinity nerve growth factor receptor, sequence (P04629 whole entry): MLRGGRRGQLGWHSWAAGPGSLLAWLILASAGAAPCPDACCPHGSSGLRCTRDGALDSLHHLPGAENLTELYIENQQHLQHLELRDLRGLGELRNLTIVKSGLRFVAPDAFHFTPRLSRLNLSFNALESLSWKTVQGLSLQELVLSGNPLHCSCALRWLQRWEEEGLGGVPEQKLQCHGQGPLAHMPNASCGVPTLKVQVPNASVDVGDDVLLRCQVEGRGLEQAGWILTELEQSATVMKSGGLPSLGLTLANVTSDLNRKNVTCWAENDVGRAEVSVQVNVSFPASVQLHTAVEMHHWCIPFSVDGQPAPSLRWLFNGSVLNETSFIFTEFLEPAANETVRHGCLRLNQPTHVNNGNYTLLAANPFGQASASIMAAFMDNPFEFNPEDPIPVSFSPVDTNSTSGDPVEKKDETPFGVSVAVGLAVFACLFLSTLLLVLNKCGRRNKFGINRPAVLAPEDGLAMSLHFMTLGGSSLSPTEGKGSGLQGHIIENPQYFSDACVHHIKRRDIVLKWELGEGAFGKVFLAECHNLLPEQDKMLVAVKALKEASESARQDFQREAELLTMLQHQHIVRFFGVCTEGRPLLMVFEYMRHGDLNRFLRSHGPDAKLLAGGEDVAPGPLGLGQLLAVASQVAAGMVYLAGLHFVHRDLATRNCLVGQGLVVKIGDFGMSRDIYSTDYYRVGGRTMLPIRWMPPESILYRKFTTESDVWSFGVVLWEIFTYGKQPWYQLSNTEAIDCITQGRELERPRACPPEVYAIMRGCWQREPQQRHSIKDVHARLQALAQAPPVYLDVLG

O=C1NCc2c1c1c(c3c2c2ccccc2n3CCO)CCc2cc(O)ccc2-1
inhibition [1]: 32% | inhibition [2]: 30%

CC(C)Oc1ccc2c(c1)CCc1c-2c2c(c3c1[nH]c1ccccc13)CNC2=O
IC50 [3]: 0.196 µM | IC50 [4]: 0.066 µM | IC50 [5]: 0.159 µM

O=C1NCc2c1c1c(c3c2c2ccccc2n3CCO)CCc2cc(OC3CCCCC3)ccc2-1
inhibition [1]: 35% | inhibition [2]: 4%

O=C1NCc2c1c1c(c3c2c2ccccc2n3CCO)CCc2cc(OCc3ccccn3)ccc2-1
inhibition [1]: 36% | inhibition [2]: 30%

O=C1NCc2c1c1c(c3c2c2ccccc2n3CCO)CCc2cc(OCCO)ccc2-1
inhibition [2]: 46%

O=C1NCc2c1c1c(c3c2c2ccccc2n3CCO)CCc2ccccc2-1
IC50 [5]: 1 µM | inhibition [1]: 14%

COc1ccc2c(c1)CCc1c-2c2c(c3c4ccccc4n(CCCO)c13)CNC2=O
IC50 [4]: 0.101 µM | IC50 [5]: 0.087 µM

N#CCCCOc1ccc2c(c1)CCc1c-2c2c(c3c4ccccc4n(CCO)c13)CNC2=O
inhibition [1]: 58% | inhibition [2]: 46%

COc1ccc2c(c1)CCc1c-2c2c(c3c4ccccc4n(CCO)c13)CNC2=O
IC50 [6]: > 10 µM | IC50 [7]: > 10 µM | IC50 [8]: > 10 µM | IC50 (Cyclin-dependent kinase): > 10 µM | IC50 [9]: > 10 µM | IC50 [10]: 6.4 µM | IC50 [11]: 3.4 µM | half-life [12]: 0.6 h | AUC [13]: 1.73 µg·h/mL | Vd [14]: 0.9 L/kg | clearance [15]: 1.14 L/h/kg | AUC [16]: 1.99 µg·h/mL | Cmax [17]: 0.572 µg/mL | half-life [18]: 1.4 h | bioavailability [19]: 57% | remaining at 2 h [20]: 44% | IC50 (SH-SY5Y): 0.032 µM | inhibition (INH) (Mus musculus [21]): 68% | concentration at 2 h [22]: 0.25 µM | Activity (Mus musculus [23]): Active | Activity (Mus musculus [24]): Active | IC50 [25]: > 10 µM | IC50 [3]: 0.127 µM | IC50 [26]: 1.58 µM | IC50 [27]: 1.27 µM | IC50 [28]: > 30 µM | IC50 [29]: > 3 µM | IC50 (Protein kinase C (PKC)): > 10 µM | IC50 [30]: > 10 µM | IC50 [31]: 4.71 µM | IC50 [32]: > 10 µM | IC50 [4]: 0.103 µM | IC50 [5]: 0.055 µM

O=C1NCc2c1c1c(c3[nH]c4ccccc4c23)CCc2cc(O)ccc2-1
inhibition [1]: 9% | inhibition [2]: 0%

COc1ccc2c(c1)CCc1c-2c2c(c3c1[nH]c1ccccc13)CNC2=O
IC50 [4]: 0.188 µM | IC50 [5]: 0.274 µM

O=C1NCc2c1c1c(c3c2c2ccccc2n3CCO)CCc2cc(OCC3CC3)ccc2-1
inhibition [1]: 30% | inhibition [2]: 32%

O=C1NCc2c1c1c(c3c2c2ccccc2n3CCO)CCc2cc(OC3CCCC3)ccc2-1
IC50 [3]: 0.345 µM | IC50 [4]: 0.049 µM | inhibition [2]: 32%

O=C1NCc2c1c1c(c3c2c2ccccc2n3CCO)CCc2cc(OCCOCc3ccccc3)ccc2-1
inhibition [1]: 9% | inhibition [2]: 0%

N#CCOc1ccc2c(c1)CCc1c-2c2c(c3c4ccccc4n(CCO)c13)CNC2=O
inhibition [1]: 30% | inhibition [2]: 8%

COCCOc1ccc2c(c1)CCc1c-2c2c(c3c4ccccc4n(CCO)c13)CNC2=O
inhibition [1]: 52% | inhibition [2]: 40%
